Experimental findings from ChEMBL document CHEMBL4177653, “Identification of nitroimidazole-oxime derivatives targeting the polo-box domain of polo-like kinase 1” (Bioorg Med Chem, 2017) are described below.

The test system of data set [1] is MGC-803. Kind of data set: Antiproliferative activity against human MGC803 cells after 72 hrs by MTT assay. In kind it is functional, cell-based. To be noted: MGC-803, 72 h. A digest of the protocol:
(§1)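 Cells kept in high-glucose DMEM with L-glutamine, 10% FBS, penicillin/streptomycin, at 37 °C and 5% CO2. Seeded in 96-well plates and preincubated 48 h. Compounds added at preset concentrations (6 wells each; erlotinib as positive reference) for 72 h. MTT in PBS (2.5 mg/mL) added for 4 h, formazan dissolved in DMSO, A570 read. IC50 is the concentration leaving 50% of cells surviving. Mean ± SD of three independent experiments in triplicate.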

In data set [2] the test system is HeLa. The data set can be described thus: Antiproliferative activity against human HeLa cells after 72 hrs by MTT assay. In kind it is functional, cell-based. A digest of the protocol: as §1
Data set [3] can be described thus: Cytotoxicity against human 293T cells after 72 hrs by MTT assay. Conditions: HEK-293T cells. It is filed as cell-based. (Tetrazolium assays rely on reduction of a dye to a coloured formazan, in cell work by metabolically active cells.)
Data set [4] concerns MCF7. The data set can be described thus: Antiproliferative activity against human MCF7 cells after 72 hrs by MTT assay. It is filed as functional, cell-based. Conditions: MCF7, 72 h. Summed up: as §1
Data set [5] deals with HepG2. Kind of data set: Antiproliferative activity against human HepG2 cells after 72 hrs by MTT assay. In kind it is functional, cell-based. To be noted: HepG2, 72 h. Summed up: as §1
Data set [6] concerns MGC-803. Kind of data set: Induction of apoptosis in human MGC803 cells assessed as early apoptotic cells at 0.06 uM after 24 hrs by Annexin V-FITC/propidium iodide staining-based flow cytometry (reference value: 0.1%). In kind it is functional. Background: Flow cytometry measures light scatter and fluorescence of single cells or particles in a stream.
Data set [7] deals with MGC-803. The data set can be described thus: Induction of apoptosis in human MGC803 cells assessed as necrotic cells at 0.06 uM after 24 hrs by Annexin V-FITC/propidium iodide staining-based flow cytometry (reference value: 0%). It is filed as functional.
Data set [8] relates to MGC-803. The data set can be described thus: Induction of apoptosis in human MGC803 cells assessed as late apoptotic cells at 0.01 uM after 24 hrs by Annexin V-FITC/propidium iodide staining-based flow cytometry (reference value: 0%). It is filed as functional.
For data set [9], the system named is MGC-803. Kind of data set: Induction of apoptosis in human MGC803 cells assessed as viable cells at 0.06 uM after 24 hrs by Annexin V-FITC/propidium iodide staining-based flow cytometry (reference value: 99.9%). To be noted: MGC-803, 24 h, read-out: Activity. In kind it is functional.
Data set [10] relates to MGC-803. Kind of data set: Induction of apoptosis in human MGC803 cells after 24 hrs by Annexin V-FITC/propidium iodide staining-based flow cytometry. In kind it is functional, cell-based.
Data set [11] has as its system MGC-803. Kind of data set: Induction of apoptosis in human MGC803 cells assessed as early apoptotic cells at 0.01 uM after 24 hrs by Annexin V-FITC/propidium iodide staining-based flow cytometry (reference value: 0.1%). In kind it is functional.
The subject of data set [12] is MGC-803. The data set can be described thus: Induction of apoptosis in human MGC803 cells assessed as necrotic cells at 0.12 uM after 24 hrs by Annexin V-FITC/propidium iodide staining-based flow cytometry (reference value: 0%). In kind it is functional.
For data set [13], the system named is MGC-803. The data set can be described thus: Induction of apoptosis in human MGC803 cells assessed as late apoptotic cells at 0.12 uM after 24 hrs by Annexin V-FITC/propidium iodide staining-based flow cytometry (reference value: 0%). In kind it is functional.
For data set [14], the system named is MGC-803. Kind of data set: Induction of apoptosis in human MGC803 cells assessed as viable cells at 0.12 uM after 24 hrs by Annexin V-FITC/propidium iodide staining-based flow cytometry (reference value: 99.9%). It is filed as functional. Conditions: MGC-803, 24 h, read-out: Activity.
Data set [15] relates to MGC-803. Kind of data set: Induction of apoptosis in human MGC803 cells assessed as early apoptotic cells at 0.12 uM after 24 hrs by Annexin V-FITC/propidium iodide staining-based flow cytometry (reference value: 0.1%). It is filed as functional.
Data set [16] relates to MGC-803. The data set can be described thus: Induction of apoptosis in human MGC803 cells assessed as necrotic cells at 0.01 uM after 24 hrs by Annexin V-FITC/propidium iodide staining-based flow cytometry (reference value: 0%). It is filed as functional.
In data set [17] the test system is MGC-803. The data set can be described thus: Induction of apoptosis in human MGC803 cells assessed as late apoptotic cells at 0.06 uM after 24 hrs by Annexin V-FITC/propidium iodide staining-based flow cytometry (reference value: 0%). It is filed as functional.
The subject of data set [18] is MGC-803. The data set can be described thus: Induction of apoptosis in human MGC803 cells assessed as viable cells at 0.01 uM after 24 hrs by Annexin V-FITC/propidium iodide staining-based flow cytometry (reference value: 99.9%). It is filed as functional. To be noted: MGC-803, 24 h, read-out: Activity.

≈ marks a conversion by molar mass, not a printed value.

In the case of `Cc1nc([N+](=O)[O-])cn1C/C(=N/OC(=O)c1cccc(Cl)c1)c1ccc(Br)cc1`, the IC50 (in general, the concentration that gives 50% inhibition) in data set [1] amounted to 0.18 µg/mL (≈ 0.377 µM); in data set [2] it was 4.09 µg/mL (≈ 8.56 µM); in data set [4], 0.84 µg/mL (≈ 1.76 µM); in data set [5], 1.15 µg/mL (≈ 2.41 µM). In addition, the CC50 – broadly, the concentration that lowers cell viability or growth by half – at 72 h in data set [3] stood at 700 µg/mL (≈ 1470 µM).
For the molecule `Cc1nc([N+](=O)[O-])cn1C/C(=N/OC(=O)c1ccc([N+](=O)[O-])cc1)c1ccc(Br)cc1`, the IC50 in [1] is 0.37 µg/mL (≈ 0.758 µM); in data set [2], 12.4 µg/mL (≈ 25.4 µM); in data set [4], 0.86 µg/mL (≈ 1.76 µM); in data set [5], 1.43 µg/mL (≈ 2.93 µM). Further, the midpoint of cytotoxicity in data set [3], the CC50 at 72 h, lay at 160 µg/mL (≈ 328 µM).
As to `Cc1ccc(C(=O)O/N=C(/Cn2cc([N+](=O)[O-])nc2C)c2ccc(Br)cc2)cn1`, the Activity in data set [6] was 15.4%; in [7], 0.2%; in data set [8], 28.1%; in [10], “Dose-dependent effect”; in [11] it was 9.7%; in data set [12] it was 0.1%. Further, the Activity in data set [13] stood at 64.6%; in [15], 16.9%; in data set [16], 1.2%; in [17], 43.2%. The IC50 in [1] stood at 0.005 µg/mL (≈ 0.0109 µM); in [2], 0.86 µg/mL (≈ 1.88 µM); in data set [4], 0.72 µg/mL (≈ 1.57 µM); in [5], 0.75 µg/mL (≈ 1.64 µM). Also, in [9], the viability at 0.06 µM was 41.2%. In data set [3], this molecule yielded a CC50 at 72 h of 8300 µg/mL (≈ 18100 µM). Further, in data set [14], the viability at 0.12 µM amounted to 18.4%. The viability at 0.01 µM in data set [18] was 61%.
Consider `Cc1nc([N+](=O)[O-])cn1C/C(=N/OC(=O)c1cccnc1Cl)c1ccc(Br)cc1`, for which the IC50 was determined as 0.73 µg/mL (≈ 1.52 µM) in [1], 1.28 µg/mL (≈ 2.67 µM) in data set [2], 0.76 µg/mL (≈ 1.59 µM) in data set [4] and 0.76 µg/mL (≈ 1.59 µM) in data set [5]. Moreover, in data set [3], the CC50 at 72 h was determined as 12000 µg/mL (≈ 25100 µM).
As for `Cc1nc([N+](=O)[O-])cn1C/C(=N/OC(=O)c1cccnc1)c1ccc(Br)cc1`, the IC50 was found to be 0.01 µg/mL (≈ 0.0225 µM) in data set [1], 1.51 µg/mL (≈ 3.4 µM) in data set [2], 0.78 µg/mL (≈ 1.76 µM) in data set [4] and 0.73 µg/mL (≈ 1.64 µM) in [5]. Also, in [3], it took 50 µg/mL (≈ 113 µM) to reach half-maximal cytotoxicity (CC50 at 72 h).
The matching figures for `Cc1nc([N+](=O)[O-])cn1C/C(=N/OC(=O)c1ccccc1Cl)c1ccc(Br)cc1`: 0.16 µg/mL (≈ 0.335 µM), 8.53 µg/mL (≈ 17.9 µM), 1.27 µg/mL (≈ 2.66 µM), 1.33 µg/mL (≈ 2.78 µM) and 530 µg/mL (≈ 1110 µM).
The matching figures for `Cc1nc([N+](=O)[O-])cn1C/C(=N/OC(=O)c1ccc(Cl)cc1)c1ccc(Br)cc1`: 0.45 µg/mL (≈ 0.942 µM), 8.79 µg/mL (≈ 18.4 µM), 2.79 µg/mL (≈ 5.84 µM), 1.34 µg/mL (≈ 2.81 µM) and 230 µg/mL (≈ 481 µM).
In the case of `Cc1nc([N+](=O)[O-])cn1C/C(=N/OC(=O)c1ccc(Cl)nc1)c1ccc(Br)cc1`, the IC50 came to 0.82 µg/mL (≈ 1.71 µM) in [1], 0.96 µg/mL (≈ 2.01 µM) in data set [2], 0.79 µg/mL (≈ 1.65 µM) in data set [4] and 0.71 µg/mL (≈ 1.48 µM) in [5]. Further, in data set [3], the midpoint of cytotoxicity, the CC50 at 72 h, lay at 250 µg/mL (≈ 522 µM).
For `Cc1nc([N+](=O)[O-])cn1C/C(=N/OC(=O)c1ccc(Br)cc1)c1ccc(Br)cc1` the same measures were 1.48 µg/mL (≈ 2.83 µM), 5.67 µg/mL (≈ 10.9 µM), 2.56 µg/mL (≈ 4.9 µM), 2.56 µg/mL (≈ 4.9 µM) and 330 µg/mL (≈ 632 µM).
For `Cc1ccccc1C(=O)O/N=C(/Cn1cc([N+](=O)[O-])nc1C)c1ccc(Br)cc1` the same measures were 0.84 µg/mL (≈ 1.84 µM), 9.76 µg/mL (≈ 21.3 µM), 2.15 µg/mL (≈ 4.7 µM), 2.37 µg/mL (≈ 5.18 µM) and 3800 µg/mL (≈ 8310 µM).
For `Cc1nc([N+](=O)[O-])cn1C/C(=N/OC(=O)c1ccccc1Br)c1ccc(Br)cc1`, the IC50 in [1] is 2.63 µg/mL (≈ 5.04 µM); in data set [2], above 20 µg/mL; in [4] it was 3.79 µg/mL (≈ 7.26 µM); in data set [5], 4.38 µg/mL (≈ 8.39 µM). The molecule further gave a CC50 at 72 h in data set [3] of 150 µg/mL (≈ 287 µM).
For `Cc1nc([N+](=O)[O-])cn1C/C(=N/OC(=O)c1cccc(F)c1)c1ccc(Br)cc1` the same measures were 0.21 µg/mL (≈ 0.455 µM), 4.55 µg/mL (≈ 9.86 µM), 1.87 µg/mL (≈ 4.05 µM), 0.97 µg/mL (≈ 2.1 µM) and 530 µg/mL (≈ 1150 µM).
In data set [3], `CC1=CC(=O)C(C(C)C)=CC1=O` [THYMOQUINONE] had a CC50 at 72 h of 140 µg/mL (≈ 853 µM).
